# Test results: ChEMBL document CHEMBL2375220, “Bispyrimidines as potent histamine H(4) receptor ligands: delineation of structure-activity relationships and detailed H(4) receptor binding mode” (J Med Chem, 2013)
# Columns and labels:
# Histamine H4 receptor [1] = molecular target: T1, Histamine H4 receptor (Homo sapiens, UniProt Q9H3N8); test: Displacement of [3H]histamine displacement from human histamine H4 receptor expressed in […] cells after 60 mins; format: cell-based, SK-N-MC
# How it was run: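 Affinity at the human H4 receptor, from displacement of [3H]histamine binding. Reported as pKi, the mean ± SEM of at least three independent determinations.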
# [2] = Half life in mouse liver microsomes; format: ADME, Microsome
# Histamine H4 receptor [3] = molecular target: T1, Histamine H4 receptor; test: Displacement of [3H]histamine displacement from human recombinant histamine H4 receptor expressed in […] cells after 45 mins; format: cell-based, SK-N-MC
# [4] = Aqueous solubility of the compound at pH 6.8 by automated polarized light microscopy analysis; format: physicochemical
# How it was run: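 Aqueous solubility at pH 6.8, measured by precipitation from DMSO solution and reported in μg/mL.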
# [5] = Half life in human liver microsomes; format: ADME, Microsome
# T1 sequence (Q9H3N8 whole entry): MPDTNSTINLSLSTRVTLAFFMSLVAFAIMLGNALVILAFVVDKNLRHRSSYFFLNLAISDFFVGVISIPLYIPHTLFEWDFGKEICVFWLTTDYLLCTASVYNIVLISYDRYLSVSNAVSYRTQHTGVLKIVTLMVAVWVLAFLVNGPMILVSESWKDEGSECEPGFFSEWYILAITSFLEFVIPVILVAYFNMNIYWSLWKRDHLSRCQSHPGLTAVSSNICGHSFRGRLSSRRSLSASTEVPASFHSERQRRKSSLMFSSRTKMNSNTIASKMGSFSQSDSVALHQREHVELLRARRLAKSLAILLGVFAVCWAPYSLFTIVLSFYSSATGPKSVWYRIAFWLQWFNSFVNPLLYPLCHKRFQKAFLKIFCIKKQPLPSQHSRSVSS
smiles,measurement,setting,value
CC(C)CNc1nccc(NCCN(C)c2cc(-c3cccc(Cl)c3)nc(N)n2)n1,Ki,Histamine H4 receptor [1],50.1 nM
CC(C)CNc1nccc(NCCNc2ccnc(N)n2)n1,Ki,Histamine H4 receptor [1],79.4 nM
CC(C)CCc1cc(N2CCN(C)CC2)nc(N)n1,half-life,[2],< 2 min
same,Ki,Histamine H4 receptor [3],3.16 nM
same,solubility,[4],> 62 µg/mL
same,half-life,[5],61 min
Nc1nccc(NCCNc2ccnc(N)n2)n1,Ki,Histamine H4 receptor [1],794 nM
Nc1nccc(NCCNc2cc(-c3cccc(Cl)c3)nc(N)n2)n1,half-life,[2],9 min
same,Ki,Histamine H4 receptor [1],6.31 nM
same,solubility,[4],> 76 µg/mL
same,half-life,[5],51 min
Nc1nccc(NCCNC(=O)c2cc3cc(Cl)ccc3[nH]2)n1,Ki,Histamine H4 receptor [1],316 nM
Nc1nccc(NCCNc2cc(-c3ccccc3)nc(N)n2)n1,Ki,Histamine H4 receptor [3],7.94 nM
CC(C)CNc1cc(NCCNc2cc(-c3ccccc3)nc(N)n2)nc(N)n1,Ki,Histamine H4 receptor [1],3160 nM
CN1CCN(C(=O)c2cc3cc(Cl)ccc3[nH]2)CC1 [JNJ-7777120],half-life,[2],2 min
same,solubility,[4],58 µg/mL
same,half-life,[5],> 45 min
CN(CCNc1ccnc(N)n1)c1cc(-c2ccccc2)nc(N)n1,Ki,Histamine H4 receptor [1],10 nM
Cc1nccc(NCCNc2cc(-c3ccccc3)nc(N)n2)n1,Ki,Histamine H4 receptor [1],39.8 nM
Nc1nc(NCCNc2ccncn2)cc(-c2ccccc2)n1,Ki,Histamine H4 receptor [1],2000 nM
CC(C)CCc1cc(NCCNc2ccnc(N)n2)nc(N)n1,half-life,[2],18 min
same,Ki,Histamine H4 receptor [1],25.1 nM
same,solubility,[4],> 79 µg/mL
same,half-life,[5],> 120 min
CC(C)CCc1cc(NCCNc2cc(-c3ccccc3)nc(N)n2)nc(N)n1,Ki,Histamine H4 receptor [1],398 nM
CN(CCNc1ccnc(N)n1)C(=O)c1cc2cc(Cl)ccc2[nH]1,Ki,Histamine H4 receptor [1],3160 nM
CC(C)CNc1nccc(NCCNc2cc(-c3ccccc3)nc(N)n2)n1,Ki,Histamine H4 receptor [1],79.4 nM
CC(C)CNc1cc(N2CCN(C)CC2)nc(N)n1,half-life,[2],4 min
same,Ki,Histamine H4 receptor [3],3.16 nM
same,solubility,[4],> 64 µg/mL
same,half-life,[5],> 120 min
CN(CCNc1cc(-c2ccccc2)nc(N)n1)c1ccnc(N)n1,Ki,Histamine H4 receptor [1],79.4 nM
Nc1nc(Cl)cc(NCCNc2cc(-c3ccccc3)nc(N)n2)n1,Ki,Histamine H4 receptor [1],2510 nM
CC(C)CNc1cc(NCCNc2cc(-c3ccccc3)nc(N)n2)ncn1,Ki,Histamine H4 receptor [1],501 nM
CN1CCN(c2cc(-c3ccccc3)nc(N)n2)CC1,half-life,[2],4 min
same,Ki,Histamine H4 receptor [3],7.94 nM
same,solubility,[4],61 µg/mL
same,half-life,[5],43 min
Nc1nc(NCCNc2cc(-c3ccccc3)nc(N)n2)cc(-c2ccccc2)n1,Ki,Histamine H4 receptor [1],1000 nM
CC(C)CNc1nc(NCCNc2ccnc(N)n2)cc(-c2ccccc2)n1,Ki,Histamine H4 receptor [1],1260 nM
Nc1nccc(NCCNC(=O)c2cc3ccccc3[nH]2)n1,Ki,Histamine H4 receptor [1],1260 nM
CC(C)CNc1cc(N(C)CCNc2ccnc(N)n2)nc(N)n1,half-life,[2],23 min
same,Ki,Histamine H4 receptor [1],39.8 nM
same,solubility,[4],> 84 µg/mL
same,half-life,[5],101 min
CC(C)CNc1nccc(NCCNc2cc(-c3cccc(Cl)c3)nc(N)n2)n1,Ki,Histamine H4 receptor [1],50.1 nM
CC(C)CCc1cc(N(C)CCNc2ccnc(N)n2)nc(N)n1,half-life,[2],8 min
same,Ki,Histamine H4 receptor [1],10 nM
same,solubility,[4],> 83 µg/mL
same,half-life,[5],82 min
CC(C)CNc1cc(NCCNc2ccnc(N)n2)nc(N)n1,Ki,Histamine H4 receptor [1],79.4 nM
CC(C)CNc1nccc(NCCN(C)c2cc(-c3ccccc3)nc(N)n2)n1,Ki,Histamine H4 receptor [1],31.6 nM
CN1CCN(c2cc(-c3ccc(Cl)cc3)nc(N)n2)CC1,Ki,Histamine H4 receptor [3],3.16 nM
CN(CCNc1ccnc(N)n1)C(=O)c1cc2ccccc2[nH]1,Ki,Histamine H4 receptor [1],10000 nM
CC(C)CCc1cc(NCCNc2cc(Cl)nc(N)n2)nc(N)n1,Ki,Histamine H4 receptor [1],631 nM
CC(C)CNc1cc(NCCNc2ccnc(N)n2)ncn1,Ki,Histamine H4 receptor [1],1000 nM
